In data set [1] the target is Human immunodeficiency virus type 1 reverse transcriptase (Human immunodeficiency virus 1, UniProt Q72547). The data set can be described thus: Inhibition of HIV-1 recombinant reverse transcriptase after 1 hr by streptavidinalkaline phosphatase reporter system. Summed up: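 Highly purified recombinant HIV-1 RT with a poly(rA)/oligo(dT)15 homopolymer template. SA-ALP was added, then PNPP (1 mg/mL, pH 9.5) for 30 min at 37 °C, stopped with NaOH. IC50 is the mean of three experiments.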

Data set [2] relates to Human immunodeficiency virus 1. The data set can be described thus: Antiviral activity against wild-type HIV-1 SF33 infected in human TZM-bl cells after 7 days by ELISA. In kind it is functional, organism-based. To be noted: Human immunodeficiency virus 1, SF33, TZM-bl, 168 h. Summed up: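 TZM-bl cells (4 × 10⁴/well) were infected with 200 TCID₅₀ of HIV-1 SF33 for 2 h at 37 °C. Serially diluted compounds were then added and incubation continued 7 days at 37 °C. p24 was measured by ELISA.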

Data set [3] is described as follows: Cytotoxicity against human TZM-bl cells after 3 days by XTT assay. The data set is classed as cell-based. On the technique in general: Tetrazolium assays rely on reduction of a dye to a coloured formazan, in cell work by metabolically active cells.
Data set [4] in a line: Selectivity index, ratio of CC50 for human TZM-bl cells to EC50 for wild-type HIV-1 SF33. The data set is classed as toxicity, cell-based. The following applies: read-out: Ratio CC50/EC50. Summed up: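 SI is calculated as CC50 in TZM-bl cells divided by EC50 against HIV-1 SF33 infection.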

For the compound `O=c1[nH]c(CCc2ccccc2)cc(Oc2ccccc2)c1I`, the IC50 – broadly, the concentration needed to halve the response being measured – in data set [1] stood at 0.29 µM. In addition, a half-maximal effect in data set [2] (EC50) was put at 0.15 µM. Also, half-maximal cytotoxicity in data set [3] (CC50 at 72 h) was put at 181 µM. Further, the selectivity ratio in data set [4] came out at 1200.

In the case of `CC1CCCCC1Nc1cc(CCc2ccccc2)[nH]c(=O)c1Br` (stereo unspecified), in data set [1], the IC50 worked out at 0.68 µM. In addition, the EC50 (commonly the concentration that produces a half-maximal response) in data set [2] was 13.7 µM. In addition, the CC50 (commonly the concentration giving 50% cytotoxicity) at 72 h in data set [3] was found to be 131 µM. Besides, the selectivity ratio in data set [4] worked out at 9.6. Take `O=c1[nH]c(CCc2ccccc2)cc(NC2CCCC2)c1Br`: in data set [1], the IC50 worked out at 43.3 µM. As to `CC(C)c1c(Sc2ccccc2)cc(CCc2ccccc2)[nH]c1=O`, the IC50 in data set [1] stood at 0.093 µM. In addition, in data set [2], the EC50 came out at 0.136 µM. The compound also showed a CC50 at 72 h in data set [3] of 136 µM. In data set [4], the selectivity ratio worked out at 998. In the case of `O=c1[nH]c(CCc2ccccc2)cc(NC2CCCCC2)c1Br`, the IC50 in data set [1] came out at 40.3 µM. On the same count and under the same terms, as for `O=c1[nH]c(CCc2ccccc2)cc(NC2CCCC2)c1I`, the figure is 24 µM; as for `Cc1ccc(Sc2cc(CCc3ccccc3)[nH]c(=O)c2I)cc1`, 12 µM. For `O=c1[nH]c(CCc2ccccc2)cc(Nc2ccccc2)c1Br`, the half-maximal inhibitory concentration (IC50) in data set [1] amounted to 11.3 µM. Same read-out and setting: as for `Cc1ccc(Sc2cc(CCc3ccccc3)[nH]c(=O)c2Br)cc1`, the figure is 16.9 µM. In the case of `O=c1[nH]c(CCc2ccccc2)cc(NC2CCCCC2)c1I`, the IC50 in data set [1] worked out at 15.2 µM.

Turning to `O=c1[nH]c(CCc2ccccc2)cc(Sc2ccccc2)c1Br`, the IC50 in data set [1] came to 57.1 µM.

Take `CC1CCCCC1Nc1cc(CCc2ccccc2)[nH]c(=O)c1I` (stereo unspecified): in data set [1], the IC50 came out at 0.42 µM. This compound yielded an EC50 in data set [2] of 2.71 µM. Besides, the cytotoxic concentration (CC50) at 72 h in data set [3] amounted to 50.2 µM. Besides, the selectivity ratio in data set [4] stood at 18.5. For the compound `O=c1[nH]c(CCc2ccccc2)cc(Nc2ccccc2)c1I`, the IC50 in data set [1] amounted to 8.14 µM. Still for that read-out and setting: as for `O=c1[nH]c(CCc2ccccc2)cc(Sc2ccccc2)c1I`, the figure is 20.3 µM; as for `CN(C)c1c(Sc2ccccc2)cc(CCc2ccccc2)[nH]c1=O`, 15.2 µM. `CC(C)c1c(Oc2ccccc2)cc(CCc2ccccc2)[nH]c1=O`: the IC50 in data set [1] was 0.089 µM. Also, the midpoint of the response in data set [2], the EC50, lay at 0.0563 µM. In addition, the midpoint of cytotoxicity in data set [3], the CC50 at 72 h, lay at 195 µM. Also, in data set [4], the selectivity ratio is 3470.
